Results: ChEMBL document CHEMBL4334463, “Free Ligand 1D NMR Conformational Signatures To Enhance Structure Based Drug Design of a Mcl-1 Inhibitor (AZD5991) and Other Synthetic Macrocycles” (J Med Chem, 2019)

How the values were obtained:
[1] = Lipophilicity, logD of the compound at pH 7.4; assay type: physicochemical; conditions: buffer
Procedure, shortened: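 Shake-flask partitioning to determine logD, with the aqueous phase at pH 7.4.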

[2] = target: T1, B-cell lymphoma 6 protein (Homo sapiens, UniProt P41182)
[3] = target: T2, Induced myeloid leukemia cell differentiation protein Mcl-1 (Homo sapiens, UniProt Q07820); experiment: Inhibition of Mcl1 (unknown origin) by TR-FRET assay
Target sequence in this assay (Q07820 whole entry): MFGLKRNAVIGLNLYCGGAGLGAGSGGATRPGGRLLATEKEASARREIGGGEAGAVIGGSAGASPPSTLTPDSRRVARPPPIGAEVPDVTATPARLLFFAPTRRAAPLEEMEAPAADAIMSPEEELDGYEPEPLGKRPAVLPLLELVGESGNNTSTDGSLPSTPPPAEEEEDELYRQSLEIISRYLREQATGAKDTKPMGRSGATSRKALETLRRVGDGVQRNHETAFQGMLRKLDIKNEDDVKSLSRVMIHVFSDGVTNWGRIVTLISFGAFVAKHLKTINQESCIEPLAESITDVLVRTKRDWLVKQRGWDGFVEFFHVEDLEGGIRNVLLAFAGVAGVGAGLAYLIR

[4] = target: T2, Induced myeloid leukemia cell differentiation protein Mcl-1
Target sequence in this assay (Q07820 whole entry): as above

[5] = target: T1, B-cell lymphoma 6 protein; experiment: Inhibition of Bcl6 (unknown origin) by TR-FRET assay
[6] = target: T2, Induced myeloid leukemia cell differentiation protein Mcl-1; experiment: Binding affinity to Mcl-1 (unknown origin) by SPR assay
Target sequence in this assay (Q07820 whole entry, looked up): as the sequence (Q07820 whole entry) above

In the case of `N#Cc1cnn2c3cc(nc12)N1C[C@H](C[C@H]1CO)OC/C=C/COc1cc(cc2c1NC(=O)CC2)N3`, the logD [1] is reported as 2.2 and the T1/2 [2] is reported as 2 min.

Work on `O=C1C[C@@H](Cc2ccc(Cl)c(Cl)c2)NC(=O)CN2C(=O)[C@H](CCc3ccccc32)NC(=O)C[C@H](Cc2ccc(Cl)cc2)NCCCN1` yielded a logD [1] of 3.7 and a Ki [3] of 5210 nM.

`CN1CCCN[C@@H](Cc2ccc(S(C)(=O)=O)cc2)CC(=O)N[C@H]2CCc3ccccc3N(CC(=O)N[C@H](Cc3ccc(Cl)c(CCc4ccccc4)c3)CC1=O)C2=O` showed a logD [1] of 4.1 and a T1/2 [4] of 0.3 min.

In the case of `CC1CCN[C@@H](Cc2ccc(Cl)cc2)CC(=O)N[C@H]2CCc3ccccc3N(CC(=O)N[C@H](Cc3ccc(Cl)c(Cl)c3)CC(=O)N1C)C2=O` (stereo in doubt; 11), the Ki [3] is reported as 4960 nM.

For `CN1CCCCCOc2cc(cc3c2N(C)C(=O)CC3)Nc2cc1nc1c(C#N)cnn21`, the IC50 [5] was 190 nM and the logD [1] was 3.6.

With `N#Cc1cnn2c(Nc3ccc4c(c3)CCC(=O)N4)cc(N3CCC[C@H]3CO)nc12` the logD [1] was 2.3.

In the case of `C[C@@H]1CCCCN(C)c2cc(n3ncc(C#N)c3n2)Nc2cc3c(c(c2)O1)N(C)C(=O)CC3`, the IC50 [5] is reported as 25 nM and the logD [1] is reported as 4.

In the case of `CN1CCCN[C@@H](Cc2ccc(Cl)cc2)CC(=O)N[C@H]2CCc3ccccc3N(CC(=O)N[C@H](Cc3ccc(Cl)c(Cl)c3)CC1=O)C2=O`, the logD [1] is reported as 4.3 and the Ki [3] is reported as 155 nM.

`CC1CCN[C@@H](Cc2ccc(Cl)cc2)CC(=O)N[C@H]2CCc3ccccc3N(CC(=O)N[C@H](Cc3ccc(Cl)c(Cl)c3)CC(=O)N1C)C2=O` (stereo in doubt; 12) gave a Ki [3] of 300 nM.

`CNC(=O)C[C@@H](Cc1ccc(Cl)c(Cl)c1)NC(=O)CN1C(=O)[C@@H](NC(=O)C[C@@H](N)Cc2ccc(Cl)cc2)CCc2ccccc21` showed a logD [1] of 3.8 and a Ki [3] of 1990 nM.

`Cc1nn(C)c(C)c1-c1cccc2c(CCCOc3cccc4ccccc34)c(C(=O)O)[nH]c12` showed a logD [1] of 3.6, a Kd [6] of 480 nM and a Ki [3] of 290 nM.

In the case of `Cc1cc(CSCc2nn(C)c(C)c2-c2cccc3c(CCCOc4cccc5ccccc45)c(C(=O)O)[nH]c23)nn1C`, the logD [1] is reported as 4.2.

In the case of `N#Cc1cnn2c3cc(nc12)N1CC[C@@H](C1)OC/C=C/COc1cc(cc2c1NC(=O)CC2)N3`, the logD [1] is reported as 2.4.

For `N#Cc1cnn2c(Nc3ccc4c(c3)CCC(=O)N4)cc(N3CCC[C@H]3CC(=O)O)nc12`, the logD [1] was -0.4.

Work on `C[C@H]1CCN(C)C(=O)C[C@@H](Cc2ccc(Cl)c(Cl)c2)NC(=O)CN2C(=O)[C@H](CCc3ccccc32)NC(=O)C[C@H](Cc2ccc(Cl)cc2)N1` yielded a Ki [3] of 48 nM.

`C[C@@H]1CCN(C)C(=O)C[C@@H](Cc2ccc(Cl)c(Cl)c2)NC(=O)CN2C(=O)[C@H](CCc3ccccc32)NC(=O)C[C@H](Cc2ccc(Cl)cc2)N1` showed a Ki [3] of 739 nM.
